Measurements published in ChEMBL document CHEMBL4011600, “Identification of compounds with cytotoxic activity from the leaf of the Nigerian medicinal plant, Anacardium occidentale L. (Anacardiaceae)” (Bioorg Med Chem, 2017).

What was measured:
HeLa [1] = experiment: Cytotoxicity against human HeLa cells assessed as reduction in cell viability after 48 hrs by Alamar blue staining based fluorescence assay; assay type: functional
Summary of the method: (§1)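 HeLa cells seeded at 1×10^5 cells/ml in MEM with 10% FBS, 1% NEAA, 2 mM glutamine and 1% antibiotic-antimycotic, grown 24 h at 37°C under 5% CO2. Compounds then added for 48 h at concentrations up to 1.6 mM. Readings normalized to DMSO-only controls set at 100%.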

HeLa [2] = experiment: Induction of morphological changes in human HeLa cells assessed as cell rounding by microscopic method; assay type: functional, cell-based
Summary of the method: (§2)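 HeLa cells seeded at 1×10^5 cells/ml and grown for 24 h at 37°C under 5% CO2, then exposed to compounds for 48 h. Cell loss and rounding of the remaining cells were judged against DMSO-treated controls by inverted phase microscopy at ×10 magnification, with camera images taken after treatment.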

HeLa [3] = experiment: Induction of morphological changes in human HeLa cells assessed as loss of cells by microscopic method; assay type: functional, cell-based; summary of the method: as §2
HeLa [4] = experiment: Cytotoxicity against human HeLa cells assessed as reduction in cell viability at 1 uM after 48 hrs by Alamar blue staining based fluorescence assay relative to control; assay type: functional
Summary of the method: as §1, with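 “mM. Alamar blue applied for 3 h, plates cooled to room temperature, fluorescence read at ex 544, em 590 nm.” for “mM.”, “100%. IC50 taken from concentration-response curve fits, mean ± SEM, n=3-4.” for “100%.”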

HeLa [5] = experiment: Cytotoxicity against human HeLa cells assessed as reduction in cell viability at 2.5 uM after 48 hrs by Alamar blue staining based fluorescence assay relative to control; assay type: functional
Summary of the method: as §1, with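 “mM. Alamar blue applied for 3 h, plates cooled to room temperature, fluorescence read at ex 544, em 590 nm.” for “mM.”, “100%. IC50 taken from concentration-response curve fits, mean ± SEM, n=3-4.” for “100%.”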

HeLa [6] = experiment: Cytotoxicity against human HeLa cells assessed as reduction in cell viability at 5 uM after 48 hrs by Alamar blue staining based fluorescence assay relative to control; assay type: functional
Summary of the method: as §1, with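 “mM. Alamar blue applied for 3 h, plates cooled to room temperature, fluorescence read at ex 544, em 590 nm.” for “mM.”, “100%. IC50 taken from concentration-response curve fits, mean ± SEM, n=3-4.” for “100%.”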

Question: Which results are given for `C=C1C(=O)O[C@@H]2/C=C(/C)[C@H](O)C/C=C(\C)[C@@H](O)[C@H](OC(=O)/C(C)=C\C)[C@@H]12`?
Answer: Activity (HeLa [1]): Dose-dependent effect; IC50 (HeLa [1]): 36.2 µM; Activity (HeLa [2]): Dose-dependent effect; Activity (HeLa [3]): Dose-dependent effect

Question: `COC(=O)c1cc(OC)c(CCc2c(OC)cc(C(=O)OC)cc2OC)c(OC)c1` was tested. Which Activity (HeLa [1]) did it give?
Answer: Its Activity is “Dose-dependent effect”.

Question: What about the IC50 (HeLa [1]) of the same compound?
Answer: Its IC50 is 46.5 µM.

Question: Which IC50 (HeLa [1]) does the source give for `COc1cccc2c1C(=O)c1c(O)c3c(c(O)c1C2=O)C[C@@](O)(C(=O)CO)C[C@@H]3O[C@H]1C[C@H](N)[C@H](O)[C@H](C)O1` [DOXORUBICIN] here?
Answer: The IC50 was 2.3 µM.

Question: And the Activity (HeLa [4])?
Answer: The Activity was 106.5%.

Question: And the Activity (HeLa [5])?
Answer: Its Activity is 50.8%.

Question: What about the Activity (HeLa [6]) of the same compound?
Answer: The Activity was 40%.

Question: `COC(=O)c1cc(O)c(O)c(O)c1` [GALLIC ACID METHYL ESTER] was tested. Which Activity (HeLa [1]) did it give?
Answer: Its Activity is “Dose-dependent effect”.

Question: And the IC50 (HeLa [1])?
Answer: Its IC50 is 267 µM.
